Test results: ChEMBL document CHEMBL4354826, “Structure-Based Discovery of SD-36 as a Potent, Selective, and Efficacious PROTAC Degrader of STAT3 Protein” (J Med Chem, 2019)
Activity calls are given as the source filed them. The rule behind the calls is not given here.

Assays:
Mus musculus [1] = assay: In vivo degradation of phosphorylated STAT3 Y705 in SCID mouse xenografted with MOLM-16 cells at 50 mg/kg, iv measured upto 1 hr by Western blot analysis relative to control; type: functional
In short: (§1)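 SCID mice bearing subcutaneous Molm-16 tumors (3 × 10^6 cells in Matrigel; treated at ~150 mm3) given a single intravenous dose in 10% PEG400 + 90% PBS, or vehicle. Tumors harvested at time points. Lysates immunoblotted for total STAT3 and pSTAT3 Y705, compared with vehicle control.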

[2] = target: T1, Signal transducer and activator of transcription 1-alpha/beta (Homo sapiens, UniProt P42224); assay: Binding affinity to recombinant human His/SUMO-tagged STAT1 (132 to 713 residues) expressed in Escherichia coli Rosetta (DE3) incubated for 1 hr by fluorescence polarization assay
T1 sequence (P42224 whole entry): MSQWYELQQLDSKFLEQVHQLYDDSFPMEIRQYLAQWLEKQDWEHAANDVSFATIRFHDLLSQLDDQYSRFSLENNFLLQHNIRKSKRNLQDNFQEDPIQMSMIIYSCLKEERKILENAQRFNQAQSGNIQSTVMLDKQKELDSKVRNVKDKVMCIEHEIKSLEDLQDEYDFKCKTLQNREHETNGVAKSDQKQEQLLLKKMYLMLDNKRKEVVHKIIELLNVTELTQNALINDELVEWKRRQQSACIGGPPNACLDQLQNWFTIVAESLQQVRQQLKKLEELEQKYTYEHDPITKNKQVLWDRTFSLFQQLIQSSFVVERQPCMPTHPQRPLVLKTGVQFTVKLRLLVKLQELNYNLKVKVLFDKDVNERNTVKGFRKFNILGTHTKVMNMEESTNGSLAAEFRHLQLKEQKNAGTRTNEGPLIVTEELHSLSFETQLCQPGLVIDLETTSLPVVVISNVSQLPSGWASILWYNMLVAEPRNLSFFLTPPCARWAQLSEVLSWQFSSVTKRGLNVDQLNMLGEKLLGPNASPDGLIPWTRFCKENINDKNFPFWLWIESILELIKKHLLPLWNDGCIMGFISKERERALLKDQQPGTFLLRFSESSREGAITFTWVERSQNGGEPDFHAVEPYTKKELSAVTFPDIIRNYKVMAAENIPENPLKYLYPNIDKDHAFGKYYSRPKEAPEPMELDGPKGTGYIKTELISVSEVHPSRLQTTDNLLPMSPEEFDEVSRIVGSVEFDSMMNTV

[3] = target: T2, Protein cereblon/Signal transducer and activator of transcription 4 (Homo sapiens) (UniProt Q96SW2+Q14765); assay: Protac activity at CRBN/STAT4 in human SUDHL1 cells assessed as degradation of STAT4 at 0.01 to 10 uM incubated for 18 hrs by Western blot analysis; type: cell-based
T2 sequence (Q14765 whole entry, looked up): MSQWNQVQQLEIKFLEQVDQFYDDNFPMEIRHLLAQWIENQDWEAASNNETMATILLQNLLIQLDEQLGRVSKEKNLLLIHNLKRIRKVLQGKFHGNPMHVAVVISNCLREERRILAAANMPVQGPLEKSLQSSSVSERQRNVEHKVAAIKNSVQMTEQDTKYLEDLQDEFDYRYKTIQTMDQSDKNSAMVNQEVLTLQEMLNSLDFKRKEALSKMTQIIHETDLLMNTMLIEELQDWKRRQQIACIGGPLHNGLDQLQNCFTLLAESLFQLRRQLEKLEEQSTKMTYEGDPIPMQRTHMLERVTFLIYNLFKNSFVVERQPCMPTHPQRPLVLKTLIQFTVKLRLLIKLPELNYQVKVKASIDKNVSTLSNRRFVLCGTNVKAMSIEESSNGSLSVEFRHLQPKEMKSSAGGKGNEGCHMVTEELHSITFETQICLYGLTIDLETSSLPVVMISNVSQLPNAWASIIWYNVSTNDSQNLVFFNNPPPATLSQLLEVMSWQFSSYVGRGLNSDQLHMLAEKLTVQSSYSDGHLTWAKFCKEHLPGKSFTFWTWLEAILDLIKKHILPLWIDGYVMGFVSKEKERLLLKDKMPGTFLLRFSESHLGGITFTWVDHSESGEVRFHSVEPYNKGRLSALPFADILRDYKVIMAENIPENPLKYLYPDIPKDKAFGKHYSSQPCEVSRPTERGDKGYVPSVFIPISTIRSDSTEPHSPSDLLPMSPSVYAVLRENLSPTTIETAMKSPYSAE
T2 sequence (Q96SW2 whole entry, looked up): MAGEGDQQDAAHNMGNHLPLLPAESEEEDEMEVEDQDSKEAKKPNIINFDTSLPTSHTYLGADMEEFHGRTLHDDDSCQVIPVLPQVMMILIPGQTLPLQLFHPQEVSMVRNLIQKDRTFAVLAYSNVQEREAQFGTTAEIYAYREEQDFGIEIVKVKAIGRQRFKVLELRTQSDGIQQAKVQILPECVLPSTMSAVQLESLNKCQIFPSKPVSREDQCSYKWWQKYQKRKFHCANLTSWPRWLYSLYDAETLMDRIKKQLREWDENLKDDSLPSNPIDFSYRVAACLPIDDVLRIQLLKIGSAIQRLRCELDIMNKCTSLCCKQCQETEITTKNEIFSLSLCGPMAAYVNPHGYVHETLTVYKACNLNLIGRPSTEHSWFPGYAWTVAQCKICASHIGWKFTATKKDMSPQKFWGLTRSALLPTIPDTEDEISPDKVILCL
In short: (§2)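 SU-DHL-1 cells treated 18 h with test compound at 0.01–10 μM, or control compounds at 10 μM. Lysates separated by SDS–PAGE, transferred to PVDF, blocked 1 h in 5% blocker/TBST, probed for each STAT protein, and detected by chemiluminescence.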

[4] = target: T2, Protein cereblon/Signal transducer and activator of transcription 4 (Homo sapiens); assay: Protac activity at CRBN/STAT4 in human MOLM16 cells assessed as degradation of STAT4 at 0.01 to 10 uM incubated for 4 hrs by Western blot analysis; type: cell-based
In short: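 Molm-16 cells treated 4 h with test compound at 0.01–10 μM, or control compounds at 10 μM. Lysates separated by SDS–PAGE, transferred to PVDF, blocked 1 h in 5% blocker/TBST, probed for each STAT protein, and detected by chemiluminescence.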

Homo sapiens [5] = organism: Homo sapiens; assay: Selectivity index, ratio of protac activity at CRBN/STAT4 in human MOLM16 cells to protac activity at CRBN/STAT3 in human MOLM16 cells; type: cell-based
In short: (§3)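 Molm-16 cells treated 4 h with compound at 0.01–10 μM, or controls at 10 μM. Western blot of lysates: SDS–PAGE, PVDF, 1 h block in 5% blocker/TBST, primary and secondary antibodies, chemiluminescent detection. STAT1, -2, -4, -5A/B and -6 levels read against STAT3 to give degradation selectivity.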

Homo sapiens [6] = organism: Homo sapiens; assay: Selectivity index, ratio of protac activity at CRBN/STAT5A in human SUDHL1 cells to protac activity at CRBN/STAT3 in human SUDHL1 cells; type: cell-based
In short: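 SU-DHL-1 cells treated 18 h with compound at 0.01–10 μM, or controls at 10 μM. Immunoblotting used SDS–PAGE, PVDF transfer, 1 h block in 5% blocker/TBST, primary and secondary antibodies and chemiluminescence. Levels of other STAT family members compared with STAT3 to express degradation selectivity.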

[7] = target: T3, Protein cereblon/Signal transducer and activator of transcription 3 (Homo sapiens, UniProt P40763+Q96SW2); assay: Protac activity at CRBN/STAT3 in human SUDHL1 cells assessed as degradation of STAT3 at 0.01 to 10 uM incubated for 18 hrs by Western blot analysis; type: cell-based; in short: as §2
Target sequence in this assay (P40763 2-770 limits assumed): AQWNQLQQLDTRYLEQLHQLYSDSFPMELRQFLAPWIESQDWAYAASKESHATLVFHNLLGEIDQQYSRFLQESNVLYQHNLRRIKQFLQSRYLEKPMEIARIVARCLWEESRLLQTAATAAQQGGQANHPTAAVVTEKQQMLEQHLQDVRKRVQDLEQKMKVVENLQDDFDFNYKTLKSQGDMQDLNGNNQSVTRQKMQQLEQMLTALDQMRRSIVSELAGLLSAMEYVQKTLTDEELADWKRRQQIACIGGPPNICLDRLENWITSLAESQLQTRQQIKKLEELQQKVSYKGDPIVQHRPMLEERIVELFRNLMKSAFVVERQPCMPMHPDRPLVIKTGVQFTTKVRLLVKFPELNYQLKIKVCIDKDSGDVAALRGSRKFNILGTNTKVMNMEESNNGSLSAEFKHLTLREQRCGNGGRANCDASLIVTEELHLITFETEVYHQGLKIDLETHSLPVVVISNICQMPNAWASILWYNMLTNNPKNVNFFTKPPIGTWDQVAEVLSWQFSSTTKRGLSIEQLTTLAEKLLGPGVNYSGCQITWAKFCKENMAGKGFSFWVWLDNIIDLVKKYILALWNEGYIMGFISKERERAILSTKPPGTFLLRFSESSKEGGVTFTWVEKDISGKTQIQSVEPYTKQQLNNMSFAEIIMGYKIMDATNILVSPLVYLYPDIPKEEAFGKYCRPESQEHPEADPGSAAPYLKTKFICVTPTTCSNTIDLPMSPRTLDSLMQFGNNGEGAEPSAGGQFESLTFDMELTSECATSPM
Target sequence in this assay (Q96SW2 whole entry partner): as the sequence (Q96SW2 whole entry, looked up) above

Homo sapiens [8] = organism: Homo sapiens; assay: Selectivity index, ratio of protac activity at CRBN/STAT1 in human MOLM16 cells to protac activity at CRBN/STAT3 in human MOLM16 cells; type: cell-based; in short: as §3
SU-DHL-1 = assay: Antiproliferative activity against human SUDHL1 cells assessed as reduction in cell viability incubated for 4 days by cell-titer glo luminescent assay; type: functional, cell-based; conditions: SU-DHL-1, 96 h
In short: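 Viability assay: cells incubated with serially diluted compounds for 4 days, viability read by CellTiter-Glo luminescence; IC50 from concentration–response.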

Mus musculus [9] = assay: In vivo degradation of STAT3 in SCID mouse xenografted with MOLM-16 cells at 50 mg/kg, iv measured upto 1 hr by Western blot analysis relative to control; type: functional; in short: as §1
[10] = target: T3, Protein cereblon/Signal transducer and activator of transcription 3; assay: Protac activity at CRBN/STAT3 in human MOLM16 cells assessed as degradation of STAT3 incubated for 4 hrs by Western blot analysis; type: cell-based
In short: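 Molm-16 cells treated 4 h with serially diluted compound. Lysates immunoblotted (SDS–PAGE, PVDF, 5% blocker/TBST, chemiluminescence) for total STAT3 and pSTAT3 Y705. DC50 taken as the concentration reducing total STAT3 by 50%.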
Target sequence in this assay (P40763 whole entry): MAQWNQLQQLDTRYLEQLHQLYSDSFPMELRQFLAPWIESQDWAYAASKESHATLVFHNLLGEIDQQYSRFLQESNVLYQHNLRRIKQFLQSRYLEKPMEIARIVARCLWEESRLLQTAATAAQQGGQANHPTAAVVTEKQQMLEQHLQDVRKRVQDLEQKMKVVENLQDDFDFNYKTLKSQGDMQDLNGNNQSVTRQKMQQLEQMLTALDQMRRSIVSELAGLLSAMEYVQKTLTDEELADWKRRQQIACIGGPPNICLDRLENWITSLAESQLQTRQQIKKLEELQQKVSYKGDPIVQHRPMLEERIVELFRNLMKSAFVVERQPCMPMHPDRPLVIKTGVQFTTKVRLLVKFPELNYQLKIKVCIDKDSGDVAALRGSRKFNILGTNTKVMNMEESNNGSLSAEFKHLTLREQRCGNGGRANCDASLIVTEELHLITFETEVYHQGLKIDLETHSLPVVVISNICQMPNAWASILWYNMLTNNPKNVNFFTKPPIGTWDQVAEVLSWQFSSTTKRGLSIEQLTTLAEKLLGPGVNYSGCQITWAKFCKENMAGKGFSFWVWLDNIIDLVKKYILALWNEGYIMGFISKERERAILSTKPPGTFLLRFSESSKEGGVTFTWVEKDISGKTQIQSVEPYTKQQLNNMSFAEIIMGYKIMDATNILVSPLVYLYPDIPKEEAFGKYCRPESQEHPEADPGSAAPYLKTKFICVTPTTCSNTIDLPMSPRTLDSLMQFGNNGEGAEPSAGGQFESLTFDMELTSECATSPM
Target sequence in this assay (Q96SW2 whole entry): as the sequence (Q96SW2 whole entry, looked up) above

[11] = target: Protein cereblon/Signal transducer and activator of transcription 6 (Homo sapiens) (UniProt P42226+Q96SW2); assay: Protac activity at CRBN/STAT6 in human SUDHL1 cells assessed as degradation of STAT6 at 0.01 to 10 uM incubated for 18 hrs by Western blot analysis; type: cell-based; in short: as §2
Sequence of Protein cereblon/Signal transducer and activator of transcription 6 (Homo sapiens) (P42226 2-847 limits assumed): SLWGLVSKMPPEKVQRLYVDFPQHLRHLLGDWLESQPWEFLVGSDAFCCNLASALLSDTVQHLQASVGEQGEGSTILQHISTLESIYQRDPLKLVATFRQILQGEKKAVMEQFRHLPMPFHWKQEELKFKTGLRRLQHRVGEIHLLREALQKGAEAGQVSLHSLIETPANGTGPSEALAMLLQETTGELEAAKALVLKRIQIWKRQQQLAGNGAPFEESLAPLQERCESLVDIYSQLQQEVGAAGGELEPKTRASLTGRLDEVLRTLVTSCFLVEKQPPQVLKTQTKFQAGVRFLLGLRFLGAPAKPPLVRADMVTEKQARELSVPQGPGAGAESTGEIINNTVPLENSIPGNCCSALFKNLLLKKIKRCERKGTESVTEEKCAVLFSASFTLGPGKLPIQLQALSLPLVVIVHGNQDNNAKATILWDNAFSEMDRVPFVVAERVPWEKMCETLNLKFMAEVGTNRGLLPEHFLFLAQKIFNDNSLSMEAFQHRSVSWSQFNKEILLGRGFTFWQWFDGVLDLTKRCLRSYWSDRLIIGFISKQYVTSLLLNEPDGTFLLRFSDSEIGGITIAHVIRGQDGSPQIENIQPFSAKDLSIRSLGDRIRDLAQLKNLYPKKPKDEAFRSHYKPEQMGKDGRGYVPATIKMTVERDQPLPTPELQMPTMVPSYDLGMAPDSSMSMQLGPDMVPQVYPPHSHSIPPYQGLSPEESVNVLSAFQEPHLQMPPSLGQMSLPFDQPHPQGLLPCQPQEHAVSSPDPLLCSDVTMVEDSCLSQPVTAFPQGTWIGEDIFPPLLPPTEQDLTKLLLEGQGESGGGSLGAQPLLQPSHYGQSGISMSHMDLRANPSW
Sequence of Protein cereblon/Signal transducer and activator of transcription 6 (Homo sapiens) (Q96SW2 whole entry partner): as the sequence (Q96SW2 whole entry, looked up) above

[12] = target: Protein cereblon/Signal transducer and activator of transcription 5B (Homo sapiens) (UniProt P51692+Q96SW2); assay: Protac activity at CRBN/STAT5B in human SUDHL1 cells assessed as degradation of STAT5B at 0.01 to 10 uM incubated for 18 hrs by Western blot analysis; type: cell-based; in short: as §2
Sequence of Protein cereblon/Signal transducer and activator of transcription 5B (Homo sapiens) (P51692 whole entry, looked up): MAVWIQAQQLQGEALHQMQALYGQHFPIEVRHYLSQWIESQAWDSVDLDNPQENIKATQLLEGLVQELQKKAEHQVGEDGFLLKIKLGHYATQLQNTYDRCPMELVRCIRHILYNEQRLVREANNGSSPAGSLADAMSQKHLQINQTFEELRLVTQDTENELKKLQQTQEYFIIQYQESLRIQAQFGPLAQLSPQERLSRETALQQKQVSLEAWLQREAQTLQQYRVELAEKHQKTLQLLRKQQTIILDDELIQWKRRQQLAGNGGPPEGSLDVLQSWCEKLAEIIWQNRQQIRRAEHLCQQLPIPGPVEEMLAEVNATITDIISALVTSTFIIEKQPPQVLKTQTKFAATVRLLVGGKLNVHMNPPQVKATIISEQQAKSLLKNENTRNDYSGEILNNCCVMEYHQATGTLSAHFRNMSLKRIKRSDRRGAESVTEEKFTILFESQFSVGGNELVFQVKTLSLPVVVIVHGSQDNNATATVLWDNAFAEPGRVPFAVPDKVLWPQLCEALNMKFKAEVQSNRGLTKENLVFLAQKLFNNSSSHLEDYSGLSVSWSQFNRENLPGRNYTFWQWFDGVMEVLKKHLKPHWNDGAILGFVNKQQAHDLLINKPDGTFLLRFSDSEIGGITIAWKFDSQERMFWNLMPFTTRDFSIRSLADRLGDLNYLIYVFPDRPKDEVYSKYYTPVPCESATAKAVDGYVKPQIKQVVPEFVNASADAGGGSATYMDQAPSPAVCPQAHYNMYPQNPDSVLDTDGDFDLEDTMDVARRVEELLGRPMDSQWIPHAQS
Sequence of Protein cereblon/Signal transducer and activator of transcription 5B (Homo sapiens) (Q96SW2 whole entry, looked up): as the sequence (Q96SW2 whole entry, looked up) above

Homo sapiens [13] = organism: Homo sapiens; assay: Selectivity index, ratio of protac activity at CRBN/STAT5A in human MOLM16 cells to protac activity at CRBN/STAT3 in human MOLM16 cells; type: cell-based; in short: as §3
Mus musculus [14] = assay: In vivo degradation of STAT3 in CD1 mouse at 25 mg/kg, iv measured upto 48 hrs by Western blot analysis; type: functional, organism-based
In short: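 Female CD-1 mice given a single intravenous dose in 10% PEG400 + 90% PBS, or vehicle. Euthanized at set time points. Spleen harvested and lysates immunoblotted for STAT3.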

Question: For `NC(=O)CC[C@H](NC(=O)[C@@H]1CC[C@@H]2CCN(C(=O)CCCCCC#Cc3cccc4c3CN(C3CCC(=O)NC3=O)C4=O)C[C@H](NC(=O)c3cc4cc(C(F)(F)P(=O)(O)O)ccc4[nH]3)C(=O)N21)C(=O)NC(c1ccccc1)c1ccccc1` (stereo not given in full), which Activity (Mus musculus [1]) is on record?
Answer: >90%

Question: What about the Kd [2] of the same compound?
Answer: 1 µM

Question: And the Activity [3]?
Answer: inactive

Question: And the Activity [4]?
Answer: inactive

Question: What about the Ratio (Homo sapiens [5]) of the same compound?
Answer: > 100

Question: And the Ratio (Homo sapiens [6])?
Answer: > 100

Question: What about the Activity [7] of the same compound?
Answer: Active

Question: What about the Ratio (Homo sapiens [8]) of the same compound?
Answer: > 100

Question: And the IC50 (SU-DHL-1)?
Answer: 0.61 µM

Question: And the Activity (Mus musculus [9])?
Answer: >95%

Question: What about the DC50 [10] of the same compound?
Answer: 0.06 µM

Question: What about the Activity [11] of the same compound?
Answer: inactive

Question: And the Activity [12]?
Answer: inactive

Question: What about the Ratio (Homo sapiens [13]) of the same compound?
Answer: > 100

Question: What about the Activity (Mus musculus [14]) of the same compound?
Answer: Active
